Experiment [1] concerns MKN-45. As to the kind of experiment: Antiproliferative activity against human MKN45 cells assessed as cell viability at 100 nM after 72 hrs by MTT assay relative to control. In kind it is functional. The note with it: MKN-45, 72 h, read-out: Activity. Put shortly:
(§1)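 Single-concentration MTT screen. Log-phase cells in DMEM with 10% FCS were treated for 72 h in 96-well plates. After MTT and DMSO, absorbance was read at 570 nm. Viability was calculated relative to control as mean ± SD of three independent experiments.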
A general note: Tetrazolium dyes change colour on reduction, which living cells bring about.

The subject of experiment [2] is KB. As to the kind of experiment: Antiproliferative activity against human KB cells assessed as cell viability at 100 nM after 72 hrs by MTT assay relative to control. In kind it is functional. The following applies: read-out: Activity. Put shortly:
as §1

In experiment [3] the test system is MKN-45. As to the kind of experiment: Antiproliferative activity against human MKN45 cells assessed as cell viability at 10 uM after 72 hrs by MTT assay relative to control. In kind it is functional. The note with it: MKN-45, 72 h, read-out: Activity. In outline:
as §1

Experiment [4] concerns KB. As to the kind of experiment: Antiproliferative activity against human KB cells assessed as cell viability at 10 uM after 72 hrs by MTT assay relative to control. In kind it is functional. The following applies: read-out: Activity. In outline:
as §1

For experiment [5], the system named is KB. As to the kind of experiment: Antiproliferative activity against human KB cells after 72 hrs by MTT assay. In kind it is functional, cell-based. In outline:
(§2)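 Cells grown in DMEM with 10% heat-inactivated FCS, penicillin and streptomycin, at 37°C in 5% CO₂, and used in log phase. Cells were seeded in 96-well plates and exposed to compound for 72 h. MTT was added, then DMSO, and OD was read at 570 nm. Survival rate was calculated and IC50 taken as 50% growth inhibition.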

The nature of experiment [6]: Antiproliferative activity against human KBV cells after 72 hrs by MTT assay. In kind it is functional, cell-based. Put shortly:
as §2

The next experiment deals with HeLa. As to the kind of experiment: Antiproliferative activity against human HeLa cells after 72 hrs by MTT assay. In kind it is functional, cell-based. Put shortly: as §2
For the next experiment, the system named is A549. As to the kind of experiment: Antiproliferative activity against human A549 cells after 72 hrs by MTT assay. The following applies: A549, 72 h. In kind it is functional, cell-based. Put shortly: as §2
Experiment [7] has as its system MKN-45. As to the kind of experiment: Antiproliferative activity against human MKN45 cells after 72 hrs by MTT assay. In kind it is functional, cell-based. The following applies: MKN-45, 72 h. In outline:
as §2

The next experiment relates to BGC-823. As to the kind of experiment: Antiproliferative activity against human BGC823 cells after 72 hrs by MTT assay. The following applies: BGC-823, 72 h. In kind it is functional, cell-based. Put shortly: as §2
The next experiment relates to AGS. As to the kind of experiment: Antiproliferative activity against human AGS cells after 72 hrs by MTT assay. In kind it is functional, cell-based. Put shortly:
as §2

In experiment [8] the test system is MKN-45. As to the kind of experiment: Cell cycle arrest in human MKN45 cells assessed as apoptotic cell accumulation at 10 uM after 24 hrs by propidium iodide staining based flow cytometry (reference value: 1.51%). In kind it is functional. In outline:
(§3)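 MKN45 cells were plated at 2×10⁵ cells/well in 6-well plates and exposed for 24 and 48 h. Cells were harvested, fixed and stained with propidium iodide (50 µg/mL). DNA content was read by FACScan flow cytometry for phase distribution. The sub-G0/G1 fraction was taken as apoptotic.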
Background: A flow cytometer gives signals particle by particle.

Experiment [9] deals with MKN-45. As to the kind of experiment: Cell cycle arrest in human MKN45 cells assessed as accumulation at G1-phase at 10 uM after 24 hrs by propidium iodide staining based flow cytometry (reference value: 67%). In kind it is functional. Put shortly:
as §3

Experiment [10] concerns MKN-45. As to the kind of experiment: Cell cycle arrest in human MKN45 cells assessed as accumulation at S-phase at 10 uM after 24 hrs by propidium iodide staining based flow cytometry (reference value: 15%). In kind it is functional. In outline: as §3
Experiment [11] deals with MKN-45. As to the kind of experiment: Cell cycle arrest in human MKN45 cells assessed as accumulation at G2/M-phase at 10 uM after 24 hrs by propidium iodide staining based flow cytometry (reference value: 19%). In kind it is functional. Put shortly:
as §3

The test system of experiment [12] is MKN-45. As to the kind of experiment: Cell cycle arrest in human MKN45 cells assessed as apoptotic cell accumulation at 10 uM after 48 hrs by propidium iodide staining based flow cytometry (reference value: 1.51%). In kind it is functional. In outline: as §3
Experiment [13] concerns MKN-45. As to the kind of experiment: Cell cycle arrest in human MKN45 cells assessed as accumulation at G1-phase at 10 uM after 48 hrs by propidium iodide staining based flow cytometry (reference value: 67%). In kind it is functional. In outline:
as §3

The test system of experiment [14] is MKN-45. As to the kind of experiment: Cell cycle arrest in human MKN45 cells assessed as accumulation at S-phase at 10 uM after 48 hrs by propidium iodide staining based flow cytometry (reference value: 15%). In kind it is functional. Put shortly: as §3
Experiment [15] deals with MKN-45. As to the kind of experiment: Cell cycle arrest in human MKN45 cells assessed as accumulation at G2/M-phase at 10 uM after 48 hrs by propidium iodide staining based flow cytometry (reference value: 19%). In kind it is functional. Put shortly:
as §3

In experiment [16] the test system is MKN-45. As to the kind of experiment: Induction of apoptosis in human MKN45 cells assessed as increase in cleaved PARP expression at 5 to 10 uM after 48 hrs by Western blot method. In kind it is functional, cell-based. Put shortly: (§4)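 MKN45 cells (2×10⁵) were treated with 5 or 10 µM. Lysates were run by electrophoresis and transferred to PVDF. Blots were probed overnight at 4°C for Bax, BCL2, PARP and β-actin (loading control), then with HRP secondary, and detected by ECL. Band density was scored in arbitrary units; three experiments.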
A general note: A western blot detects proteins with antibodies after separation by electrophoresis.

For experiment [17], the system named is MKN-45. As to the kind of experiment: Induction of apoptosis in human MKN45 cells assessed as decrease in Bcl2 expression after 24 hrs by Western blot method. In kind it is functional, cell-based. Put shortly: as §4
Experiment [18] deals with MKN-45. As to the kind of experiment: Induction of mitochondrial membrane potential loss in human MKN45 cells at 5 to 10 uM after 24 hrs by JC-1 staining based flow cytometry. In kind it is functional, cell-based. Put shortly: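 MKN45 cells were plated at 2×10⁵ cells/well in 6-well plates and exposed to indicated concentrations for 24 h. They were stained with JC-1 for 20 min, and the change in mitochondrial membrane potential was measured by flow cytometry; three experiments.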

In experiment [19] the test system is MKN-45. As to the kind of experiment: Induction of apoptosis in human MKN45 cells assessed as increase in Bax expression at 5 to 10 uM after 24 hrs by Western blot method. In kind it is functional, cell-based. In outline:
as §4

Experiment [20] concerns MKN-45. As to the kind of experiment: Induction of apoptosis in human MKN45 cells assessed as increase in Bax/Bcl2 expression ratio at 5 to 10 uM after 24 hrs by Western blot method. In kind it is functional, cell-based. In outline: as §4

Calls of active or inactive are those of the source. The calls are words filed in the database; no cut-off is given here.

In ChEMBL document CHEMBL4130512, “Design, synthesis and biological evaluation of novel α-hederagenin derivatives with anticancer activity” (Eur J Med Chem, 2017) one finds viability, IC50 and Activity data, which are given here for three molecules.

In the case of `CC(=O)O[C@H]1C(=O)[C@@]2(C)[C@H]([C@H](OC(=O)c3ccccc3)[C@]3(O)C[C@H](OC(=O)[C@H](O)[C@@H](NC(=O)c4ccccc4)c4ccccc4)C(C)=C1C3(C)C)[C@]1(OC(C)=O)CO[C@@H]1C[C@@H]2O` [PACLITAXEL], the viability at 0.1 µM was 23% in the experiment with MKN-45 [1] and 15% in the experiment on KB [2].
Take `CC1(C)CC[C@]2(C(=O)O)CC[C@]3(C)C(=CC[C@@H]4[C@@]5(C)CC[C@H](O)[C@@](C)(CO)[C@@H]5CC[C@]43C)[C@@H]2C1` [HEDERAGENIN]: the viability at 10 µM in the experiment on MKN-45 [3] was 75%; in the experiment with KB [4], 81%. The IC50 (commonly the concentration needed to halve the response being measured) is 54.4 µM in the experiment on KB [5]; above 100 µM in experiment [6]; 54 µM in the experiment with HeLa; above 100 µM in the experiment with A549; 53.7 µM in the experiment on MKN-45 [7]; 52.1 µM with BGC-823. The molecule also came in with an IC50 with AGS of 36.1 µM. The Activity in the experiment on MKN-45 [8] is on record as 1.44%; in the experiment with MKN-45 [9], 69%; in the experiment on MKN-45 [10], 14%; in the experiment with MKN-45 [11], 17%; with MKN-45 [12], 5.87%; in the experiment on MKN-45 [13] it was 63%. Further, the Activity worked out at 12% in the experiment with MKN-45 [14] and 25% in the experiment on MKN-45 [15].
In the case of `CCN/C(=N/CCCN(C)C)OC(=O)c1ccccc1C(=O)OC[C@]1(C)C(=O)CC[C@@]2(C)[C@H]1CC[C@]1(C)[C@@H]2CC=C2[C@@H]3CC(C)(C)CC[C@]3(C(=O)OCc3ccccc3)CC[C@]21C`, the results for the viability at 10 µM in the experiment with MKN-45 [3] and in the experiment with KB [4] were 7% and 26%, respectively. Further, the IC50 with KB [5] amounted to 4.75 µM; in [6], 8.05 µM; in the experiment with HeLa, 4.22 µM; in the experiment on A549 it was 6.3 µM; with MKN-45 [7], 7 µM; in the experiment with BGC-823, 5.15 µM. In the experiment with AGS, half-maximal inhibition (IC50) was put at 4.4 µM. Moreover, the Activity with MKN-45 [8] is recorded as 2.47%; with MKN-45 [9], 68%; with MKN-45 [10] it was 11%; in the experiment on MKN-45 [11], 21%; with MKN-45 [12] it was 38.68%; in the experiment on MKN-45 [13], 54%. Also, the Activity in the experiment with MKN-45 [14] is 16%; in the experiment on MKN-45 [15] it was 31%; in the experiment with MKN-45 [17], “Dose-dependent effect”. The outcome in the experiment with MKN-45 [16], in the experiment with MKN-45 [18], in the experiment on MKN-45 [19] and in the experiment on MKN-45 [20] was Active.
